# Compounds with a hit are over-represented: about 5.5% of the library has one in this group of screens.
# Ecoli tolC: E. coli tolC mutant growth inhibition; actives 2.2% (n = 65,000); E. coli BW25113 tolC mutant growth, OD615; growth inhibition, % at 10 µM (by protocol); AID 573;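 active = growth inhibition at or above a cutoff equal to the mean over every tested compound plus 3 SD, cut at about 60% in these data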;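 also: growth measured after 20 h incubation at 37 °C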
#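 Signal: optical density read at 615 nm; Assay system: E. coli ΔtolC::kan strain BW25113; Times: 20 h incubation with compound, 37 °C; Dosing: 10 µM final, single dose.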
# E coli WT exp: growth inhibitors of E. coli BW25113 wild type; OD600 absorbance; growth inhibition, % at 100 µM; actives 0.15% (n = 98,000); AID 710;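 active = growth inhibition above about 50% at one test dose, limit read from the data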;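 also: growth measured after 20 h incubation at 37 °C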
# HePTP inhibitor: blocks human HePTP tyrosine phosphatase; P35236; recombinant HePTP phosphatase activity, OD absorbance; inhibition, % at 20 µM; actives 0.64% (n = 110,000); AID 521; in the data active = inhibition above about 50%
# Target sequence (P35236 whole entry, looked up): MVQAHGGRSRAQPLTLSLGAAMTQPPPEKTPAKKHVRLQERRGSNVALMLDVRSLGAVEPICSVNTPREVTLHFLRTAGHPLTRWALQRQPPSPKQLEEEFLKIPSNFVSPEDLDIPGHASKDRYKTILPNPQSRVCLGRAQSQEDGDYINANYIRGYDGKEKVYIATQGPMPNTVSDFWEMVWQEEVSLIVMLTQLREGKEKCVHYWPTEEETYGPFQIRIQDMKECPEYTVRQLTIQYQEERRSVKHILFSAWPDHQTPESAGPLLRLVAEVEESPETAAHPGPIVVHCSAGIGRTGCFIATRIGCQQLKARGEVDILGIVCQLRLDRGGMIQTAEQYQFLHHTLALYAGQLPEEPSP
# PLAP activator: human PLAP activation; P05187; purified PLAP enzyme, luminescent substrate read-out; stronger effect = higher value; activation fold at 20 µM; actives 1.2% (n = 96,000); in the data active = activation fold above about 2
# PostGolgi yeast: growth inhibition of a yeast mutant, post-Golgi transport screen; post-Golgi transport phenotypic cell assay; inhibition, % at 10 µM; actives 0.9% (n = 98,000); AID 739;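 also: yeast cells grown in 1536-well plates; yeast grown about 18 h at 30C before absorbance read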
# PostGolgi ctrl: inhibits growth of the yeast control strain; inhibition, % at 10 µM; AID 738; efflux-deficient yeast background strain, growth absorbance A615, 16 h; actives 5% (n = 98,000)
# Hits are given with their value; i = inactive; nt = no result shown. Rule as the data show it, unless noted: active = inhibition above about 30%; inactive = the rest.
SMILES,Ecoli tolC,E coli WT exp,HePTP inhibitor,PLAP activator,PostGolgi yeast,PostGolgi ctrl
Cc1nnc(SCC(=O)N2CC(=O)Nc3ccccc32)n1-c1ccccc1,i,i,i,i,i,i
O=C(Cn1c(NCCO)nc2ccccc21)c1ccco1,i,i,nt,i,i,i
Oc1cnc(Nc2nc3ccccc3s2)[nH]1,nt,nt,i,nt,nt,nt
Cc1ccc(C(=O)Nc2ccccc2C(=O)N2CC3(C)CC2CC(C)(C)C3)cc1 (stereo not given),nt,i,nt,i,i,41.1
CCOc1cc2c(C(=O)OC)c(C)oc2cc1Br,nt,nt,i,nt,nt,nt
Oc1cccc(-c2nc3ccccc3s2)c1,i,i,i,i,i,i
CCOC(=O)CSC1=C(C#N)C(c2ccccc2)C(C(C)=O)=C(C)N1 (stereo not given),i,i,i,i,i,i
Cc1ccccc1Cn1ccc(NC(=O)c2cnn3c2NC(c2ccccc2)CC3C(F)(F)F)n1 (stereo not given),nt,i,nt,i,i,37
O=C(Nc1ccc(-c2nc3ccccc3o2)cc1)c1ccc2c(c1)OCCO2,nt,nt,i,nt,nt,nt
O=C(Nc1ccc(Cl)cc1)c1ccc2c(c1)OCCO2,nt,nt,i,nt,nt,nt
CC1Cc2ccccc2N1c1ncnc2c1nnn2Cc1ccccc1 (stereo not given),i,i,i,i,i,42
Nc1nc(-c2ccccc2)cc(N2CCOCC2)n1,nt,nt,106,nt,nt,nt
Cn1c(=O)c2c(nc(N3CCc4ccccc4C3)n2Cc2ccccc2F)n(C)c1=O,i,i,i,nt,i,47.2
O=C1N=c2ccccc2=C1c1sc(=Nc2ccccc2)n(-c2ccccc2)c1O,nt,nt,i,nt,nt,nt
Cc1cc2c(n1-c1ccc(Cl)cc1)CC(C)(C)CC2=O,nt,i,nt,i,i,36
CC(=O)Nc1nnc(SCc2ccc(F)cc2)s1,nt,i,nt,i,i,i
CCOc1cc(/C=C(/C#N)c2ccc(F)cc2)ccc1OCc1ccc(C(=O)O)o1,82,i,i,i,i,i
Cc1nc(NC2=NCN(Cc3ccc4c(c3)OCO4)CN2)nc2ccccc12,i,nt,i,i,nt,nt
Cn1c(=O)c2ncn(CC(=O)Nc3ccc4oc(-c5cccc6ccccc56)nc4c3)c2n(C)c1=O,i,nt,i,nt,nt,nt
CC(=O)N(Cc1c(C)nn(-c2ccccc2)c1Cl)c1ccc(Cl)cc1,nt,i,nt,i,i,35
COC(=O)C1=CNC=C(C(=O)OC)C1c1ccc(C(=O)OC)cc1,i,i,i,2,i,i
COc1ccc(O)c(C(=O)CC(=O)c2ccc(C(C)(C)C)cc2)c1,nt,nt,i,nt,nt,nt
COc1cc(CN2CCN(c3ccc(C)cc3)CC2)cc([N+](=O)[O-])c1O,nt,i,nt,i,92,i
c1cc2c(cc1-c1cnc3n1CCC3)OCCO2,i,i,i,i,i,37
O=c1c2c(-c3cccs3)csc2ncn1-c1ccc(Br)cc1,nt,i,nt,i,i,38
SMILES,Ecoli tolC,E coli WT exp,HePTP inhibitor,PLAP activator,PostGolgi yeast,PostGolgi ctrl
O=C(NCc1ccco1)c1nnc(Cc2ccc(Cl)cc2)o1,nt,i,nt,i,i,i
COC(=O)c1[nH]c2cccc(OC)c2c1NC(=O)CN1CC2(C)CC1CC(C)(C)C2 (stereo not given),62,i,i,i,i,i
N#Cc1ccc2c(c1)nc1c3cccc4cccc(c(=O)n21)c43,nt,nt,65,nt,nt,nt
COCCCNC(=O)CN(c1ccc(Cl)cc1)S(C)(=O)=O,nt,nt,i,nt,nt,nt
O=C(NC(=S)Nc1nc(-c2ccccc2)cs1)c1ccccc1,nt,nt,i,nt,nt,nt
O=C(Nc1ccccc1Cl)c1ccc(CN2CCOCC2)cc1,nt,nt,i,nt,nt,nt
Cc1ccccc1OCC(=O)Nc1ccc(-c2nc3ccccc3[nH]2)cc1,nt,nt,i,nt,nt,nt
O=C(CSc1nnc(Cc2cccs2)n1Cc1ccco1)Nc1cc(Cl)cc(Cl)c1,91,i,i,i,i,35
C=CCNC(=S)NNC(=O)C(CCC(C)C)CC(C)(C)O (stereo not given),nt,i,nt,2.7,i,i
Cc1ccc(C(=O)/C=C/Nc2ccccc2)cc1,nt,nt,i,nt,nt,nt
COc1ccc(OCCSc2ncnc3nc[nH]c23)cc1,i,i,i,2,i,i
N#CC1=C(N)Oc2c([nH]c(=O)[nH]c2=O)C1c1ccccc1 (stereo not given),nt,nt,i,nt,nt,nt
O=C1CN(C(=O)CSc2nnc(-c3ccccc3)n2Cc2ccc3c(c2)OCO3)c2ccccc2N1,i,i,i,i,38.3,i
O=C(O)/C=C/c1ccc(-c2ccc(Cl)c(Cl)c2)o1,nt,nt,i,nt,nt,nt
CC(=O)NC1=NC(=O)/C(=C\c2ccc(-c3ccc(C(=O)O)cc3)o2)S1,nt,nt,103.5,nt,nt,nt
O/N=C/c1cc(Cl)ccc1OCc1ccccc1Cl,nt,i,nt,i,i,i
N#C/C(=C/c1ccc(-c2ccc(Cl)cc2)o1)C(=O)O,nt,nt,i,nt,nt,nt
Cc1cc2oc3c(c(=O)c2cc1C)C(c1cccc(Br)c1)N(Cc1ccco1)C3=O (stereo not given),i,i,i,i,i,i
COc1ccc(C(=O)N2c3cc4c(cc3C(C)=CC2(C)C)OCO4)cc1,74,i,i,i,i,i
Cc1ccc2cc(CN(CCO)Cc3nnnn3Cc3ccc(F)cc3)c(=O)[nH]c2c1,i,i,i,i,36.9,i
CCC(=O)NCCC(c1ccco1)c1ccccc1OC (stereo not given),nt,i,i,nt,i,i
CC(=O)c1ccc(-n2c(C)ccc2-c2ccccc2)cc1,nt,i,i,i,i,i
O=S(=O)(Nc1ccc(-n2cccc2)cc1)c1ccc(Cl)cc1Cl,nt,i,nt,i,i,67
O=C(NCc1ccncc1)c1nnc(Cc2c(F)cccc2Cl)o1,i,i,i,i,i,30.7
Clc1ccc(-c2nnc3sc(Cc4cccs4)nn23)cc1,i,nt,i,i,nt,nt
SMILES,Ecoli tolC,E coli WT exp,HePTP inhibitor,PLAP activator,PostGolgi yeast,PostGolgi ctrl
CS(=O)(=O)N(CC(=O)Nc1ccccc1Br)c1ccc(Oc2ccccc2)cc1,nt,nt,i,nt,nt,nt
COc1ccc2c(c1OC)C(=O)OC2Nc1cccc(C)n1 (stereo not given),nt,nt,i,nt,nt,nt
CC1=NN(c2ccc(S(N)(=O)=O)cc2)C(=O)/C1=C\c1ccc(-c2ccc(Cl)c([N+](=O)[O-])c2)o1,nt,nt,i,nt,nt,nt
COc1cc(/C=N/NC(=O)CN2CCOCC2)c([N+](=O)[O-])cc1OC,nt,nt,i,nt,nt,nt
CCC(C)Sc1nc2c(c(=O)[nH]c(=O)n2C)n1CCc1ccccc1 (stereo not given),i,i,nt,nt,i,i
Cc1ccc(S(=O)(=O)N2CCN(S(C)(=O)=O)C2C(C)C)cc1 (stereo not given),nt,nt,96,nt,nt,nt
CCOc1ccccc1C(=O)NC(C(=O)OCC(=O)Nc1nnc(-c2ccccc2)o1)C(C)C (stereo not given),87,i,i,i,i,i
O=C(CSc1nnc(-c2ccc(Cl)cc2Cl)n1C1CCCCC1)N1CCCC1,nt,i,nt,2,i,i
O=C(NNc1nc2ccccc2s1)C1CC1,nt,i,nt,2.2,i,i
Cc1ccc(NC2=CC(=O)CC(C)(C)C2)c(N)c1,i,i,i,i,i,37.7
O=C(/C(=C/c1ccc(Cl)cc1)c1nc2ccccc2[nH]1)c1ccccc1,nt,i,nt,i,61.7,102.4
O=C(O)CCSc1nc2ccc([N+](=O)[O-])cc2s1,nt,nt,i,nt,nt,nt
CC(C)Cn1c(=O)c(C(=O)Nc2ccncc2)c(O)c2ccccc21,96,nt,i,nt,nt,nt
